Test results as given in ChEMBL document CHEMBL4732237, “Discovery of 4-alkoxy-2-aryl-6,7-dimethoxyquinolines as a new class of topoisomerase I inhibitors endowed with potent in vitro anticancer activity” (2021).

Legend:
[1] = tested on: T47D; experiment: Growth inhibition of human T47D cells incubated for 48 hrs by sulforhodamine B assay; assay type: functional
How it was run: (§1)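 NCI five-dose assay, with drug stocks in DMSO diluted in medium to five concentrations (10-fold or ½-log series). Cells in RPMI 1640/5% FBS were pre-incubated 24 h, and time-zero plates were TCA-fixed at drug addition. After 48 h at 37 °C, cells were TCA-fixed, SRB-stained and read at 515 nm. GI50 is from [(Ti-Tz)/(C-Tz)]×100 = 50, TGI from Ti = Tz, and LC50 from [(Ti-Tz)/Tz]×100 = -50.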

[2] = tested on: 786-0; experiment: Growth inhibition of human 786-0 cells incubated for 48 hrs by sulforhodamine B assay; assay type: functional
How it was run: (§2)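 NCI five-dose screen covering 0.01–100 µM, prepared as 10-fold or ½-log dilutions from DMSO stock. Cells in RPMI 1640 with 5% FBS were exposed for 48 h at 37 °C after 24 h preincubation. Adherent cells were fixed with TCA (final 10%) and suspension cells were settled before fixing. Stain was SRB, read at 515 nm. GI50 = 50% reduction in net protein increase versus control, with Tz taken at drug addition.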

[3] = tested on: NCI/ADR-RES; experiment: Growth inhibition of human NCI/ADR-RES cells incubated for 48 hrs by sulforhodamine B assay; assay type: functional
How it was run: (§3)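 NCI five-dose screen (0.01–100 µM; five concentrations plus control). Cells grown in RPMI 1640/5% FBS/2 mM L-glutamine and preincubated 24 h, with time-zero plates TCA-fixed. Drug exposure 48 h at 37 °C, followed by SRB protein staining and reading at 515 nm. GI50 is the concentration at [(Ti-Tz)/(C-Tz)]×100 = 50.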

[4] = tested on: NCI-H322M; experiment: Growth inhibition of human NCI-H322M cells incubated for 48 hrs by sulforhodamine B assay; assay type: functional; how it was run: as §3
[5] = tested on: SK-OV-3; experiment: Growth inhibition of human SK-OV-3 cells incubated for 48 hrs by sulforhodamine B assay; assay type: functional; how it was run: as §3
[6] = tested on: SF-539; experiment: Growth inhibition of human SF-539 cells incubated for 48 hrs by sulforhodamine B assay; assay type: functional; how it was run: as §3
[7] = tested on: HCT-116; experiment: Growth inhibition of human HCT-116 cells incubated for 48 hrs by sulforhodamine B assay; assay type: functional; how it was run: as §2
[8] = tested on: SK-MEL-28; experiment: Growth inhibition of human SK-MEL-28 cells incubated for 48 hrs by sulforhodamine B assay; assay type: functional; how it was run: as §3
[9] = tested on: SW-620; experiment: Growth inhibition of human SW-620 cells incubated for 48 hrs by sulforhodamine B assay; assay type: functional; how it was run: as §1
[10] = tested on: HCT-29; experiment: Growth inhibition of human […] cells incubated for 48 hrs by sulforhodamine B assay; assay type: functional; how it was run: as §2
[11] = tested on: OVCAR-3; experiment: Growth inhibition of human OVCAR-3 cells incubated for 48 hrs by sulforhodamine B assay; assay type: functional; how it was run: as §3
[12] = tested on: NCI-H522; experiment: Growth inhibition of human NCI-H522 cells incubated for 48 hrs by sulforhodamine B assay; assay type: functional; how it was run: as §3
[13] = tested on: K562; experiment: Growth inhibition of human K562 cells incubated for 48 hrs by sulforhodamine B assay; assay type: functional; how it was run: as §2
[14] = tested on: ACHN; experiment: Growth inhibition of human ACHN cells incubated for 48 hrs by sulforhodamine B assay; assay type: functional; how it was run: as §2
[15] = tested on: MDA-MB-231; experiment: Growth inhibition of human MDA-MB-231 cells incubated for 48 hrs by sulforhodamine B assay; assay type: functional; how it was run: as §2
[16] = tested on: OVCAR-4; experiment: Growth inhibition of human OVCAR-4 cells incubated for 48 hrs by sulforhodamine B assay; assay type: functional; how it was run: as §3
[17] = tested on: HL-60(TB); experiment: Growth inhibition of human HL-60(TB) cells incubated for 48 hrs by sulforhodamine B assay; assay type: functional
How it was run: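 NCI-60 five-dose screen. Cells in RPMI 1640 with 5% FBS and 2 mM L-glutamine were plated at 5000–40,000 cells/well and preincubated 24 h at 37 °C, 5% CO2. Drugs in DMSO were given at five serial 10-fold or ½-log dilutions for 48 h. Adherent cells fixed with 10% TCA (final); suspension cells fixed after settling. SRB stained; A515. GI50 from [(Ti-Tz)/(C-Tz)]x100 = 50.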

[18] = tested on: HCC 2998; experiment: Growth inhibition of human HCC 2998 cells incubated for 48 hrs by sulforhodamine B assay; assay type: functional; how it was run: as §2
[19] = tested on: MDA-MB-468; experiment: Growth inhibition of human MDA-MB-468 cells incubated for 48 hrs by sulforhodamine B assay; assay type: functional; how it was run: as §2
[20] = tested on: U-251; experiment: Growth inhibition of human U-251 cells incubated for 48 hrs by sulforhodamine B assay; assay type: functional; how it was run: as §1
[21] = target: T1, DNA topoisomerase 1 (Homo sapiens) (UniProt P11387); experiment: Inhibition of recombinant human TOPO1 assessed as TOP1-DNA cleavage complexes at 1 uM using 3'-[32-P]-117 labeled bp DNA as substrate incubated for 30 mins by SDS-PAGE analysis relative to control
T1 sequence (whole entry): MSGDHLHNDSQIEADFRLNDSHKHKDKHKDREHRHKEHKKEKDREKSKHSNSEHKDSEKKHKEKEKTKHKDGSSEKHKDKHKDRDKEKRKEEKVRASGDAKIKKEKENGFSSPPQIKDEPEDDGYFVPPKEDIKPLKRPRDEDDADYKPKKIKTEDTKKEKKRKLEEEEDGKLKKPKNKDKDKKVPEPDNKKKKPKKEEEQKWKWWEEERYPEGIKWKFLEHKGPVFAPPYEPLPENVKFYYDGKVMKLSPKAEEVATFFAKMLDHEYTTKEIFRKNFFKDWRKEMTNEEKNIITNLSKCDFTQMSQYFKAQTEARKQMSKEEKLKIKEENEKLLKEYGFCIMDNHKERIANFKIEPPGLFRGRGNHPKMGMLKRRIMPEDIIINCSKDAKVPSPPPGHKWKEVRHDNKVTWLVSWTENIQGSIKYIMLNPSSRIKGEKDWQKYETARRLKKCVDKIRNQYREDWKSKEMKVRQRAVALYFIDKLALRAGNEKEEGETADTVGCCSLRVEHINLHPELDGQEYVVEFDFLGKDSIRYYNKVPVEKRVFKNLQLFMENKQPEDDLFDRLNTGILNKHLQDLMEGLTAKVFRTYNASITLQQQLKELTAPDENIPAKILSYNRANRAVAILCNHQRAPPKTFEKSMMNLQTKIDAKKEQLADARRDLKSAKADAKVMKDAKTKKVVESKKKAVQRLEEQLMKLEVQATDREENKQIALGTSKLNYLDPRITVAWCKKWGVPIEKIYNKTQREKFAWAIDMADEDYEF

[22] = tested on: MOLT-4; experiment: Growth inhibition of human MOLT-4 cells incubated for 48 hrs by sulforhodamine B assay; assay type: functional; how it was run: as §3
[23] = tested on: A549; experiment: Growth inhibition of human A549 cells incubated for 48 hrs by sulforhodamine B assay; assay type: functional; how it was run: as §2
[24] = tested on: KM12; experiment: Growth inhibition of human KM12 cells incubated for 48 hrs by sulforhodamine B assay; assay type: functional; how it was run: as §2
[25] = tested on: SF-268; experiment: Growth inhibition of human SF-268 cells incubated for 48 hrs by sulforhodamine B assay; assay type: functional; how it was run: as §3
[26] = tested on: CCRF-CEM; experiment: Growth inhibition of human CCRF-CEM cells incubated for 48 hrs by sulforhodamine B assay; assay type: functional; how it was run: as §2
[27] = tested on: IGROV-1; experiment: Growth inhibition of human IGROV-1 cells incubated for 48 hrs by sulforhodamine B assay; assay type: functional; how it was run: as §2
[28] = tested on: UACC-62; experiment: Growth inhibition of human UACC-62 cells incubated for 48 hrs by sulforhodamine B assay; assay type: functional; how it was run: as §1

Row | SMILES | GI50 [1] | GI50 [2] | GI50 [3] | GI50 [4] | GI50 [7] | GI50 [8] | GI50 [9] | GI50 [10] | GI50 [11] | GI50 [12] | GI50 [13] | GI50 [14] | GI50 [15] | GI50 [16] | GI50 [18] | GI50 [19] | GI50 [20] | inhibition [21] | GI50 [22] | GI50 [23] | also measured
1 | COc1cc2nc(-c3ccc(C(F)(F)F)cc3)cc(OCCCN3CCC(O)CC3)c2cc1OC | 2970 nM | 4720 nM | 847 nM | 10200 nM | 671 nM | 2380 nM | 3530 nM | 486 nM | 6100 nM | 4150 nM | 1790 nM | 3180 nM | 919 nM | 9140 nM | 4070 nM | 1630 nM | 2120 nM | 0% | 3270 nM | 1650 nM | GI50 [5]: 10600 nM; GI50 [6]: 5750 nM; GI50 [17]: 13900 nM; GI50 [24]: 6870 nM; GI50 [25]: 5760 nM; GI50 [26]: 3260 nM; GI50 [27]: 900 nM; GI50 [28]: 2610 nM
2 | COc1cc2nc(-c3ccc(Cl)cc3)cc(OCCCN3CCCC3)c2cc1OC | 1020 nM | 2780 nM | 683 nM | 3360 nM | 699 nM | 1480 nM | 3120 nM | 454 nM | 2710 nM | 2360 nM | 1060 nM | 1930 nM | 907 nM | 3000 nM | 1860 nM | 1280 nM | 1790 nM | 20% | 1500 nM | 1520 nM | GI50 [5]: 2420 nM; GI50 [6]: 2440 nM; GI50 [17]: 2720 nM; GI50 [24]: 2460 nM; GI50 [25]: 2530 nM; GI50 [26]: 2140 nM; GI50 [27]: 881 nM; GI50 [28]: 2030 nM
3 | COc1cc2nc(-c3ccc(Cl)cc3)cc(OCCCN3CCCCC3)c2cc1OC | 1310 nM | 2620 nM | 898 nM | 4420 nM | 828 nM | 1450 nM | 3090 nM | 492 nM | 3230 nM | 3280 nM | 1220 nM | 2450 nM | 666 nM | 3850 nM | 2340 nM | 1390 nM | 1890 nM | 20% | 2040 nM | 1900 nM | GI50 [6]: 2570 nM; GI50 [24]: 3070 nM; GI50 [25]: 3200 nM; GI50 [26]: 2790 nM; GI50 [27]: 838 nM; GI50 [28]: 1940 nM
4 | COc1cc2nc(-c3ccc(C(F)(F)F)cc3)cc(OCCCN3CCOCC3)c2cc1OC | 654 nM | 1760 nM | 640 nM | 10500 nM | 583 nM | 1440 nM | 3510 nM | 540 nM | 3730 nM | 2520 nM | 1180 nM | 2010 nM | 498 nM | 10300 nM | 1410 nM | 1240 nM | 1400 nM | 50% | 2510 nM | 1040 nM | GI50 [5]: 5040 nM; GI50 [17]: 9580 nM; GI50 [24]: 3420 nM; GI50 [25]: 5700 nM; GI50 [26]: 2790 nM; GI50 [27]: 830 nM; GI50 [28]: 628 nM
